# Experimental data: article PMC12005346 (ACS chemical neuroscience, 2023)
# Counter-ions that a name gives are not always drawn. *1 amine or outer side, *2 acyl side, *3 side chain or, on linkers, in order; H or OH if unused. Where a SMILES comes first, the peptide text is derived from it. Bridges are numbered along the chain shown (N, C = ends). Roman numbers before positions name the chains, in order. [ ]: non-standard residue; d: D form. Piperazine(1,4-diyl) = C1CN([*:2])CCN1[*:1]; Phe(4-F) = N[C@@H](Cc1ccc(F)cc1)C(=O)O; Dmt = Cc1cc(O)cc(C)c1C[C@H](N)C(=O)O; oXylylene = c1ccc(C[*:2])c(C[*:1])c1
# Assays:
# [1] = target: human KOR expressed in CHO cells (Homo sapiens, UniProt P41145); assay: 35S-GTPγS coupling assay at KOR; assay type: biochemical
# Sequence of human KOR expressed in CHO cells (P41145 whole entry): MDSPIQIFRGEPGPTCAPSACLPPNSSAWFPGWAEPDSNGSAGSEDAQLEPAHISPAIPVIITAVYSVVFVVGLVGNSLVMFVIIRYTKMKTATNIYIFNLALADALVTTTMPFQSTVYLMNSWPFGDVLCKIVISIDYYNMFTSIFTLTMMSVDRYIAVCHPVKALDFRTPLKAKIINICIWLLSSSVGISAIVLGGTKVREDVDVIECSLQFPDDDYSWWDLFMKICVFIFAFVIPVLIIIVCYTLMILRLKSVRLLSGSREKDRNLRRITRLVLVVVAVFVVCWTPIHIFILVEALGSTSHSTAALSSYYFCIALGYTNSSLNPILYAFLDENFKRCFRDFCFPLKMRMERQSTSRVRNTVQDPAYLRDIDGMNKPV
# Procedure, shortened: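 Test compounds stimulated 35S-GTPγS coupling at human MOR, DOR or KOR expressed in CHO cells. Reference agonists were included to validate the assay: DAMGO for MOR, SNC80 for DOR and U50,488 for KOR. EC50 and EMAX were calculated separately for each independent experiment and reported as mean ± SEM of N ≥ 3 experiments.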
# formalin-induced pain = assay: Formalin test; assay type: in vivo, mouse; details: s.c. hind paw 100 nmol/20 μL, 15 min before formalin
# Procedure, shortened: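 Test compound (100 nmol/20 μL) was injected s.c. into the left dorsal hind paw 15 min before formalin (1% in saline, 20 μL/paw) in the same paw. Vehicle was DMSO/saline 1:5 v/v, […] s.c. Total licking/biting time was scored in the early and late phases. Analysis was two-way ANOVA with Tukey's test.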
# [2] = system: dependence and withdrawal; assay: Naloxone-precipitated withdrawal; assay type: in vivo, CD-1 mice; details: 3.2 mg/kg s.c. repeated dosing, naloxone 30 mg/kg i.p. on day 4
# [3] = system: response to thermal nociceptive stimuli; assay: Hot plate test after i.c.v. administration; assay type: in vivo, mouse; details: i.c.v. 0.6 nmol/10 μL, 90 to 120 min after administration
# Procedure, shortened: (§1)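 Mice received test compound i.c.v. at 0.6 nmol/10 μL. Vehicle was DMSO/saline 1:5 v/v, 10 μL/mouse. Hot plate and tail flick responses to thermal stimuli were recorded as a time course starting 15 min after dosing and expressed as % MPE. Groups were N = 12 or 7. Analysis was two-way ANOVA with Tukey's test versus vehicle.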
# [4] = system: response to thermal nociceptive stimuli; assay: Tail flick test after i.c.v. administration; assay type: in vivo, mouse; details: i.c.v. 0.6 nmol/10 μL, 90 to 120 min after administration
# Procedure, shortened: as §1
molecule,measurement,setting,value
"Cc1cc(O)cc(C)c1C[C@H](N)C(=O)N[C@@H]1CSCc2ccccc2CSC[C@@H](NC(=O)[C@@H](N)Cc2c(C)cc(O)cc2C)C(=O)NCC(=O)N[C@@H](Cc2ccc(F)cc2)C(=O)N2CCN(CC2)C(=O)[C@H](Cc2ccc(F)cc2)NC(=O)CNC1=O [MJ4, 2 TFA c(Dmt-D-Cys-Gly-P-F-Phe)2-piperazine o-Xylene] (I: H-[Dmt][dC]G[Phe(4-F)] / II: H-[Dmt][dC]G[Phe(4-F)]; linker I:2-II:2 via oXylylene; linker I:C-II:C via Piperazine(1,4-diyl))","KOR agonist activity, in words",[1],more potent agonist activity
same,"licking/biting behavior induced by formalin, early phase",formalin-induced pain,did not change the effects induced by formalin
same,"licking/biting behavior induced by formalin, late phase",formalin-induced pain,did not change the effects induced by formalin
CN1CC[C@]23c4c5ccc(O)c4O[C@H]2[C@@H](O)C=C[C@H]3[C@H]1C5 [morphine],urine/feces output in naloxone-precipitated withdrawal,[2],comparable urine/feces output
biphalin,"antinociceptive effect (% MPE), hot plate",[3],antinociceptive effects steadily decrease
same,"antinociceptive effect (% MPE), tail flick",[4],antinociceptive effects steadily decrease
